Molecular target: T1, OR5M3 (Homo sapiens) (UniProt Q8NGP4)
T1 sequence (whole entry): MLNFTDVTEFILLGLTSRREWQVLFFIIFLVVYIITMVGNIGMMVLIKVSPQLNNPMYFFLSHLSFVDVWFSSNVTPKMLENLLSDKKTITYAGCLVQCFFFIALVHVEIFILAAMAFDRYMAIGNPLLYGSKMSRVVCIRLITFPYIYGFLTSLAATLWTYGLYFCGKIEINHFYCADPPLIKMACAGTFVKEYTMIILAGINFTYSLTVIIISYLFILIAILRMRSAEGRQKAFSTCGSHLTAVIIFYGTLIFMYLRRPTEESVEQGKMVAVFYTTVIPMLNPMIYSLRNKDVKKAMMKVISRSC
Details: stereoisomer not certain
How it was run: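 Whether a receptor–molecule pair is responsive (active) rests on the original authors' judgment that its measured signal was statistically different from baseline. Pairs without that judgment are non-responsive (inactive). Sources used varied assay methods, commonly transient luciferase assays in mammalian cell lines.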
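Further: active if original authors judged signal statistically different from baseline.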

Odorant receptor agonist call, inactive:
CCCCCCCC1CCCC(=O)O1 (stereo not drawn)
CCCCC1OC(=O)CC1C (stereo not drawn)
CCOC(=O)CCC(C)C
CCCCC(=O)OCC
COc1ccc2ccc(=O)oc2c1
CCCCC=CC=CC=O
CC(C)=CCCC(C)=CCO
O=C(O)CCc1ccccc1
CC(C)(S)CCOC=O
Cc1cccc(C)c1O
Cc1occc1S
CC(=O)OCCc1ccccc1
C=Cc1ccc(O)c(OC)c1
CCCC(=O)OCC
CCCC1CCCC(=O)O1 (stereo not drawn)
CSC
COc1ccc(C)cc1O
CCC(C)CCC(=O)[O-] (stereo not drawn)
Cc1ccc(O)cc1
CC=CC(=O)C(C)CC (stereo not drawn)
CCOC(=O)C1CCCCC1
CC(C)=CC1CC(C)CCO1 (stereo not drawn)
COCCC(C)(C)S
CCCc1ccc(O)c(OC)c1
CCCC(=O)OC
CCC=CCCC=CCO
CCCCC(CC)CCC(=O)O (stereo not drawn)
CCCCCCCC(=O)OCC
CCCC(=O)C(C)CC (stereo not drawn)
CCCCC=CC=O
CCC(=O)C(C)=O
CCCCCCC1CCC(=O)O1 (stereo not drawn)
CC(=O)O
